Published values of several laboratories.
Lines come from different studies, so protocols differ.
Read-out: cell growth or viability

COc1cccc2c1C(=O)c1c(O)c3c(c(O)c1C2=O)C[C@@](O)(C(=O)CO)C[C@@H]3O[C@H]1C[C@H](N)[C@H](O)[C@H](C)O1  IC50 (SK-OV-3; 48 h): 1.2 µg/mL
CC[C@@]1(OC(=O)CN)C(=O)OCc2c1cc1n(c2=O)Cc2cc3cc4c(cc3nc2-1)OCO4  IC50 (HCT-116; MTT): 25 nM
Cc1cc(N(CCO)CCO)ccc1C(=O)O  IC50 (SN12K1): > 10 µg/mL
Cc1c(Cc2cccc(N(C)S(=O)(=O)CCCNCCCC(=O)N3CCN(c4ccc(Nc5c(C(N)=O)cnc6ccc(-c7cnc8ccccc8c7)cc56)cc4C(F)(F)F)CC3)c2)c(=O)oc2cc(OC(=O)N(C)C)ccc12  GI50 (HCT-116; CCK-8): 5470 nM
Cc1cc(N(CCO)CCO)ccc1C=O  IC50 (SN12K1): > 10 µg/mL
C=CC(=O)Nc1cc(Nc2nccc(-c3cn(C)c4ccccc34)n2)c(OC)cc1N(C)CCN(C)C  IC50 (PC-9; 72 h): 8 nM
CC1=C(O)C(=O)C=C2C1=CC=C1[C@@]2(C)CC[C@@]2(C)[C@@H]3C[C@](C)(C(=O)O)CC[C@]3(C)CC[C@]12C  IC50 (AGS; MTT; 48 h): 390 nM
CCCc1cc(=O)n2nc(NCc3c(F)cc(Cl)cc3F)c(C#N)c2[nH]1  IC50 (U-87 MG; ATP luminescence; 72 h): > 50000 nM
CC[C@H](C)[C@H](N)C(=O)O[C@]1(CC)C(=O)OCc2c1cc1n(c2=O)Cc2cc3cc4c(cc3nc2-1)OCO4  IC50 (HCT-116; MTT): 64 nM
CC(C)C[C@@H]1NC(=O)[C@H](Cc2ccccc2)NC(=O)[C@H](CCCCN)NC(=O)[C@H](CC(C)C)NC(=O)[C@H](C(C)C)NC1=O  inhibition (HCT-116; thymidine uptake; 10 µM, 72 h): 0%
Cc1cccc2[nH]cc(CNCC3(N4CCCC4)COC3)c12  viability (U-87 MG; 30 µM, 48 h): 52.5%
COc1cc2c(c3c1C(=O)C[C@@H](c1ccccc1)O3)[C@H]1[C@@H](O2)OC(C)(C)[C@@H]1OC(C)=O  IC50 (Raji; MTS; 72 h): > 10000 nM
CC[C@@]1(OC(=O)C(C)c2ccc(CC(C)C)cc2)C(=O)OCc2c1cc1n(c2=O)Cc2cc3cc4c(cc3nc2-1)OCO4 (stereo partly shown)  IC50 (HCT-116; MTT): > 5000 nM
